A short description of the data set: Cytotoxicity against human IMR-32 cells assessed as reduction in cell viability measured after 24 hrs by celltiter-glo-based assay. The format is toxicity. Summed up:
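Human IMR32 neuroblastoma cells were exposed to compound for 24 h. Viability was then read by CellTiter-Glo luminescence.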
On the technique in general: ATP-based viability assays read luminescence as a measure of living cells.
Broadly, the IC50 is the concentration that gives 50% inhibition. Consider `O=C(O)CCCCCN[C@H]1CS(=O)(=O)C[C@@H]1S(=O)(=O)c1ccc(Cl)c(Cl)c1`, for which the IC50 at 24 h was greater than 20 µM.

As to `CC(C)CN[C@H]1CS(=O)(=O)C[C@@H]1C(=O)Nc1ccc(Cl)c(Cl)c1`, the IC50 at 24 h is greater than 20 µM.

As to `O=C(O)CCCN[C@H]1CS(=O)(=O)C[C@@H]1S(=O)(=O)c1ccc(Cl)c(Cl)c1`, the IC50 at 24 h is greater than 20 µM.

Values taken from ChEMBL document CHEMBL5257107 (Bioorg Med Chem Lett, 2023).
